From ChEMBL document CHEMBL4052589, “Discovery of Imidazo[1,2-a]pyridine Ethers and Squaramides as Selective and Potent Inhibitors of Mycobacterial Adenosine Triphosphate (ATP) Synthesis” (J Med Chem, 2017)

Tested on: Mycobacterium tuberculosis
Experiment: Induction of membrane damage in Mycobacterium bovis BCG after 60 mins by DiOC2 probe-based fluorescence assay
Type: functional
Conditions: variant bovis BCG, 1 h
Summary of the method: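 Cell-based assay. Mid-log phase BCG culture was pre-loaded with DiOC2 before compound exposure. Fluorescence was read as the red-shifted emission at 600 nm, which tracks membrane potential. CCCP served as the positive control, and IC50 was derived.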

Compound: Cc1ccc2nc(-c3ccccc3)c(OCCCOc3ccccc3)n2c1
- IC50: > 100 µM

Compound: Cc1ccc2nc(-c3ccc(F)cc3)c(OCCCNc3ccc(F)c(C)n3)n2c1
- IC50: > 100 µM

Compound: O=c1c(NCc2ccccn2)c(-c2ccc(N3CCOCC3)cc2)c1=O
- IC50: > 100 µM

Compound: c1ccc(OCCCOc2c(-c3ccccc3)nc3ccccn23)cc1
- IC50: > 100 µM

Compound: O=c1c(NCc2cnccn2)c(-c2ccc(N3CCOCC3)cc2)c1=O
- IC50: > 100 µM

Compound: Cc1ccc2nc(-c3ccc(F)cc3)c(OCCCNc3ccc(F)c(C)c3)n2c1
- IC50: > 100 µM
